Results on one compound are retold here after ChEMBL document CHEMBL4765352, “Discovery of AdipoRon analogues as novel AMPK activators without inhibiting mitochondrial complex I” (Eur J Med Chem, 2020).

Assay [1] has as its system Mus musculus. Description: Antihyperglycemic activity in db/db mouse assessed as improved insulin resistant at 100 mg/kg, ig administered once daily for 9 weeks by ITT. The format is functional, organism-based. In short, it runs like this: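 db/db mice dosed from 5 weeks of age with 100 mg/kg/day in 0.5% methylcellulose vehicle, for 9 weeks. After a 6 h fast, insulin was injected i.p. at 1.5 mU/g body weight and tail-vein blood glucose followed. Data given as mean ± SEM and compared by two-way ANOVA.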

Another assay has as its system A549. Put plainly: Activation of AMPK in human A549 cells harboring mutant LKB1. The format is cell-based.
Another assay relates to C2C12. Put plainly: Activation of AMPK in mouse C2C12 cells with SiRNA-induced LKB1 knock down assessed as increase in AMPK phosphorylation. Type of assay: cell-based.
The test system of assay [2] is Mus musculus. Put plainly: Activation of AMPK in normal lean C57BL/6 mouse assessed as increase in phosphorylated AMPK level in heart tissue at 100 mg/kg, ig administered for 4 weeks by Western blot analysis. Type of assay: functional, organism-based. In short, it runs like this: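 Male C57BL/6 mice, 9 weeks old, dosed intragastrically once daily for 4 weeks alongside vehicle controls. Heart and skeletal muscle were homogenized in RIPA buffer with protease/phosphatase inhibitors and centrifuged at 10,600 g for 20 min. About 30 µg protein was blotted for p-AMPK and p-ACC and detected by ECL.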
In general terms: In western blotting, separated proteins are transferred to a membrane and probed.

For assay [3], the system named is Mus musculus. Put plainly: Hypoglycemic activity in 6 hrs fasted ig dosed normal lean C57BL/6 mouse assessed as improved glucose tolerance pretreated for 2 hrs followed by glucose challenge and measured up to 90 mins post glucose challenge starting from 120 mins prior to […] by IPGTT. Type of assay: functional, organism-based. As to conditions: dose 25-100 mg/kg, time 210.0 min. In short, it runs like this:
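C57BL/6 mice (male, 8-10 weeks, n=6 per group) fasted 6 h, then given compound or vehicle intragastrically. Two hours later, 20% glucose was injected i.p. at 2 g/kg. Tail-vein glucose read by glucometer at -120, 0, 20, 40, 60 and 90 min, and net AUC calculated. Doses were 25, 50 and 100 mg/kg.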

Calls of active or inactive are those of the source. No cut-off for these calls is given here.

Turning to `CC(C)(Oc1ccc(Cl)cc1)C(=O)Nc1ccc(OCc2ccc(C#N)cc2)cc1`, in the assay with Mus musculus [1], the result was Active. The result with A549, in the assay on C2C12 and with Mus musculus [2] was inactive. In the assay on Mus musculus [3], the Activity entry is “Dose-dependent effect”.
